# From ChEMBL document CHEMBL1250442, “Inhibiting gene expression at transcription start sites in chromosomal DNA with antigene RNAs” (Nat Chem Biol, 2005)
# Active and inactive are the calls of the source. The calls are words filed in the database; no cut-off is given here.
# What was measured:
# T47D [1] = test: Inhibition of PR-A gene expression in human T47D cells at 25 nM by syber green assay; assay type: functional
# Outline: (§1)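 T47D cells plated at 80,000/well without antibiotics two days before Oligofectamine transfection with agRNA duplex (25 or 100 nM final); medium changed at 24 h, harvest day 5 unless stated otherwise. TRIzol total RNA; PR mRNA by real-time PCR with SYBR Green: 50 °C 2 min, 95 °C 10 min, 40 cycles 95 °C 15 s/60 °C 1 min.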
# T47D [2] = test: Inhibition of PR-B gene expression in human T47D cells at 25 nM by syber green assay; assay type: functional; outline: as §1
# T47D [3] = test: Inhibition of PR-A gene expression in human T47D cells by syber green assay; assay type: functional, cell-based; outline: as §1
# T47D [4] = test: Inhibition of PR-B gene expression in human T47D cells by syber green assay; assay type: functional, cell-based; outline: as §1
# T47D [5] = test: Inhibition of PR-A gene expression in human T47D cells at 25 nM by syber green assay in presence of 10 nM estradiol; assay type: functional, cell-based
# T47D [6] = test: Inhibition of PR-B gene expression in human T47D cells at 25 nM by syber green assay in presence of 10 nM estradiol; assay type: functional, cell-based
# T47D [7] = test: Inhibition of PR-A mRNA gene expression in human T47D cells at 100 nM by syber green assay; assay type: functional; outline: as §1
# T47D [8] = test: Inhibition of PR-B mRNA gene expression in human T47D cells at 100 nM by syber green assay; assay type: functional
# Outline: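 T47D cells in RPMI-1640 with 10% FBS, NEAA, insulin, 37 °C, 5% CO2. Plated two days before transfection without antibiotics. Oligofectamine-mediated duplex RNA transfection at 100 nM final, medium changed at 24 h, harvest five days post-transfection. Total RNA extracted with TRIzol. hPR mRNA quantified by SYBR Green qPCR: 50 °C 2 min, 95 °C 10 min, then 40 cycles of 95 °C 15 s / 60 °C 1 min.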
# T47D [9] = test: Inhibition of PR-A gene expression in human T47D cells harboring inactive DNA methyltransferase-1 at 25 nM by syber green assay; assay type: functional, cell-based
# T47D [10] = test: Inhibition of PR-B gene expression in human T47D cells harboring inactive DNA methyltransferase-1 at 25 nM by syber green assay; assay type: functional, cell-based
# T47D [11] = test: Effect of DNA methylation at (-112) CpG site near PR-B transcription start site (-9) in human T47D cells by sodium bisulfite sequencing analysis; assay type: functional, cell-based
# Outline: (§2)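 T47D cells (RPMI-1640, 10% FBS, NEAA, insulin; 37 °C, 5% CO2) transfected with agRNA duplexes via Oligofectamine, medium changed at 24 h. Genomic DNA bisulphite-treated, regions around AR and hPR-B start sites PCR-amplified (HotStarTaq, 100 ng treated DNA), gel-purified, TOPO TA cloned; 5–15 colonies per plate miniprepped and sequenced.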
# T47D [12] = test: Effect of DNA methylation at (-75) CpG site near PR-B transcription start site (-9) in human T47D cells by sodium bisulfite sequencing analysis; assay type: functional, cell-based; outline: as §2
# T47D [13] = test: Effect of DNA methylation at (-46) CpG site near PR-B transcription start site (-9) in human T47D cells by sodium bisulfite sequencing analysis; assay type: functional, cell-based; outline: as §2
# T47D [14] = test: Effect of DNA methylation at (-23) CpG site near PR-B transcription start site (-9) in human T47D cells by sodium bisulfite sequencing analysis; assay type: functional, cell-based; outline: as §2
# T47D [15] = test: Effect of DNA methylation at (+20) CpG site near PR-B transcription start site (-9) in human T47D cells by sodium bisulfite sequencing analysis; assay type: functional, cell-based
# Outline: (§3)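 T47D cells grown in RPMI-1640 with 10% FBS, 0.5% NEAA, insulin and P/S at 37 °C, 5% CO2. They were plated at 80,000 cells/well 2 days before lipid transfection with 25 nM or 100 nM duplex, with medium changed at 24 h. Cells were harvested 5 days post-transfection. 100 ng bisulfite-treated DNA was PCR-amplified, and products were TA-cloned. 5–15 colonies per plate were sequenced.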
# T47D [16] = test: Effect of DNA methylation at (+45) CpG site near PR-B transcription start site (-9) in human T47D cells by sodium bisulfite sequencing analysis; assay type: functional, cell-based; outline: as §2
# T47D [17] = test: Effect of DNA methylation at (+107) CpG site near PR-B transcription start site (-9) in human T47D cells by sodium bisulfite sequencing analysis; assay type: functional, cell-based; outline: as §3
# T47D [18] = test: Effect of DNA methylation at (+112) CpG site near PR-B transcription start site (-9) in human T47D cells by sodium bisulfite sequencing analysis; assay type: functional, cell-based; outline: as §3
# T47D [19] = test: Effect of DNA methylation at (+125) CpG site near PR-B transcription start site (-9) in human T47D cells by sodium bisulfite sequencing analysis; assay type: functional, cell-based; outline: as §3
# T47D [20] = test: Effect of DNA methylation at (+149) CpG site near PR-B transcription start site (-9) in human T47D cells by sodium bisulfite sequencing analysis; assay type: functional, cell-based; outline: as §3
# T47D [21] = test: Effect of DNA methylation at (+162) CpG site near PR-B transcription start site (-9) in human T47D cells by sodium bisulfite sequencing analysis; assay type: functional, cell-based; outline: as §3
# T47D [22] = test: Effect of DNA methylation at (+166) CpG site near PR-B transcription start site (-9) in human T47D cells by sodium bisulfite sequencing analysis; assay type: functional, cell-based; outline: as §3
# T47D [23] = test: Effect of DNA methylation at (+173) CpG site near PR-B transcription start site (-9) in human T47D cells by sodium bisulfite sequencing analysis; assay type: functional, cell-based; outline: as §3
# T47D [24] = test: Effect of DNA methylation at (+190) CpG site near PR-B transcription start site (-9) in human T47D cells by sodium bisulfite sequencing analysis; assay type: functional, cell-based; outline: as §3
# T47D [25] = test: Effect of DNA methylation at (+216) CpG site near PR-B transcription start site (-9) in human T47D cells by sodium bisulfite sequencing analysis; assay type: functional, cell-based; outline: as §3
# T47D [26] = test: Effect of DNA methylation at (+225) CpG site near PR-B transcription start site (-9) in human T47D cells by sodium bisulfite sequencing analysis; assay type: functional, cell-based; outline: as §3
# T47D [27] = test: Effect of DNA methylation at (+267) CpG site near PR-B transcription start site (-9) in human T47D cells by sodium bisulfite sequencing analysis; assay type: functional, cell-based; outline: as §3
# T47D [28] = test: Effect of DNA methylation at (+295) CpG site near PR-B transcription start site (-9) in human T47D cells by sodium bisulfite sequencing analysis; assay type: functional, cell-based; outline: as §3
# T47D [29] = test: Effect of DNA methylation at (+319) CpG site near PR-B transcription start site (-9) in human T47D cells by sodium bisulfite sequencing analysis; assay type: functional, cell-based; outline: as §3
# T47D [30] = test: Effect of DNA methylation at (+335) CpG site near PR-B transcription start site (-9) in human T47D cells by sodium bisulfite sequencing analysis; assay type: functional, cell-based; outline: as §3
# T47D [31] = test: Effect of DNA methylation at (+337) CpG site near PR-B transcription start site (-9) in human T47D cells by sodium bisulfite sequencing analysis; assay type: functional, cell-based; outline: as §3
# T47D [32] = test: Effect of DNA methylation at (+353) CpG site near PR-B transcription start site (-9) in human T47D cells by sodium bisulfite sequencing analysis; assay type: functional, cell-based; outline: as §3
# T47D [33] = test: Effect of DNA methylation at (+356) CpG site near PR-B transcription start site (-9) in human T47D cells by sodium bisulfite sequencing analysis; assay type: functional, cell-based; outline: as §3
# T47D [34] = test: Effect of DNA methylation at (+362) CpG site near PR-B transcription start site (-9) in human T47D cells by sodium bisulfite sequencing analysis; assay type: functional, cell-based; outline: as §3
# T47D [35] = test: Effect of DNA methylation at (+379) CpG site near PR-B transcription start site (-9) in human T47D cells by sodium bisulfite sequencing analysis; assay type: functional, cell-based; outline: as §3
# T47D [36] = test: Effect of DNA methylation at (+398) CpG site near PR-B transcription start site (-9) in human T47D cells by sodium bisulfite sequencing analysis; assay type: functional, cell-based; outline: as §3
# T47D [37] = test: Effect of DNA methylation at (+41) CpG site near PR-B transcription start site (-9) in human T47D cells by sodium bisulfite sequencing analysis; assay type: functional, cell-based; outline: as §2
# T47D [38] = test: Cytotoxicity against human T47D cells assessed as effect on cellular morphology; assay type: cell-based
# T47D [39] = test: Inhibition of PR-A gene expression in human T47D cells at 25 nM in presence of 4 uM of 5-aza-Dc
# T47D [40] = test: Inhibition of PR-B gene expression in human T47D cells at 25 nM in presence of 4 uM of 5-aza-Dc
structure (smiles),measurement,setting,value
Cc1cn(CC(=O)N(CCNC(=O)CN(CCNC(=O)CN(CCNC(=O)CN(CCNC(=O)CN(CCNC(=O)CN(CCNC(=O)CN(CCNC(=O)CN(CCNC(=O)CN(CCNC(=O)CN(CCNC(=O)CN(CCNC(=O)CN(CCNC(=O)CN(CCNC(=O)CN(CCNC(=O)CN(CCNC(=O)CN(CCNC(=O)CN(CCNC(=O)CN(CCNC(=O)CN(CCNC(=O)CN(CCNC(=O)CN)C(=O)Cn2ccc(=O)[nH]c2=O)C(=O)Cn2cnc3c(=O)[nH]c(N)nc32)C(=O)Cn2ccc(=O)[nH]c2=O)C(=O)Cn2ccc(N)nc2=O)C(=O)Cn2ccc(=O)[nH]c2=O)C(=O)Cn2cnc3c(=O)[nH]c(N)nc32)C(=O)Cn2cnc3c(=O)[nH]c(N)nc32)C(=O)Cn2ccc(N)nc2=O)C(=O)Cn2ccc(N)nc2=O)C(=O)Cn2cnc3c(N)ncnc32)C(=O)Cn2cnc3c(=O)[nH]c(N)nc32)C(=O)Cn2ccc(=O)[nH]c2=O)C(=O)Cn2ccc(N)nc2=O)C(=O)Cn2ccc(N)nc2=O)C(=O)Cn2cnc3c(N)ncnc32)C(=O)Cn2ccc(N)nc2=O)C(=O)Cn2cnc3c(N)ncnc32)C(=O)Cn2cnc3c(=O)[nH]c(N)nc32)C(=O)Cn2ccc(N)nc2=O)CC(=O)NCCN(CC(=O)NCC(=O)O)C(=O)Cn2cc(C)c(=O)[nH]c2=O)c(=O)[nH]c1=O,inhibition at 0.025 µM,T47D [1],79%
same,inhibition at 0.025 µM,T47D [2],88%
same,IC50,T47D [3],2.5 nM
same,IC50,T47D [4],2.5 nM
same,inhibition,T47D [5],Active
same,inhibition,T47D [6],Active
same,inhibition at 0.1 µM,T47D [7],95%
same,inhibition at 0.1 µM,T47D [8],100%
same,inhibition,T47D [9],Active
same,inhibition,T47D [10],Active
same,Activity,T47D [11],inactive
same,Activity,T47D [12],inactive
same,Activity,T47D [13],inactive
same,Activity,T47D [14],inactive
same,Activity,T47D [15],inactive
same,Activity,T47D [16],inactive
same,Activity,T47D [17],inactive
same,Activity,T47D [18],inactive
same,Activity,T47D [19],inactive
same,Activity,T47D [20],inactive
same,Activity,T47D [21],inactive
same,Activity,T47D [22],inactive
same,Activity,T47D [23],inactive
same,Activity,T47D [24],inactive
same,Activity,T47D [25],inactive
same,Activity,T47D [26],inactive
same,Activity,T47D [27],inactive
same,Activity,T47D [28],inactive
same,Activity,T47D [29],inactive
same,Activity,T47D [30],inactive
same,Activity,T47D [31],inactive
same,Activity,T47D [32],inactive
same,Activity,T47D [33],inactive
same,Activity,T47D [34],inactive
same,Activity,T47D [35],inactive
same,Activity,T47D [36],inactive
same,Activity,T47D [37],inactive
same,Activity,T47D [38],Non-toxic
same,inhibition,T47D [39],Active
same,inhibition,T47D [40],Active
